The record followed here is ChEMBL document CHEMBL4219021, “Discovery of a Small-Molecule Degrader of Bromodomain and Extra-Terminal (BET) Proteins with Picomolar Cellular Potencies and Capable of Achieving Tumor Regression” (J Med Chem, 2018).

Active and inactive are the calls of the source. No cut-off for these calls is given here.

Data set [1] relates to Mus musculus. As to the kind of experiment: In vivo induction of cereblon/cullin 4A-mediated BRD4 degradation in tumor of SCID mouse xenografted with human RS4:11 cells at 5 mg/kg, iv administered as single dose measured after 24 hrs by Western blot method. In kind it is functional, organism-based. In a few lines:
(§1)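 SCID mice bearing subcutaneous RS4;11 tumors received a single 5 mg/kg iv dose. Sacrificed at 1, 3, 6 and 24 h, with vehicle controls at 6 h, two mice per time point. Tumors ground in liquid nitrogen and lysed in CHAPS buffer, then immunoblotted for BRD2/3/4, c-Myc, PARP/cleaved PARP and caspase-3/cleaved caspase-3. Actin served as loading control.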
On the technique in general: A xenograft is tissue or cells of one species grown in another, often human tumour cells in immunodeficient mice.

Data set [2] concerns MOLM-13. As to the kind of experiment: Induction of cell cycle arrest in human MOLM13 cells after 24 hrs by propidium iodide staining based flow cytometry. In kind it is functional. The gist of the method: (§2)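 RS4;11 or MOLM-13 cells treated with compound for 24 h, then analyzed by flow cytometry. Cell cycle read by propidium iodide staining and apoptosis by annexin V/propidium iodide staining.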

Data set [3] deals with T1, Protein cereblon/Bromodomain-containing protein 4/Cullin-4A (Homo sapiens) (UniProt O60885+Q96SW2+Q13619). As to the kind of experiment: Induction of cereblon/cullin 4A-mediated BRD4 degradation in human RS4:11 cells at 1 nM after 3 hrs in presence of BET inhibitor 4-((3-Cyclopropyl-1-ethyl-1H-pyrazol-5-yl)amino)-7-(3,5-dimethylisoxazol-4-yl)-6-methoxy-N-methyl-9H-pyrimido[4,5-b]-indole-2-carboxamide by Western blot method. It counts as cell-based. On the technique in general: A western blot detects proteins with antibodies after separation by electrophoresis.

In data set [4] the target is T1, Protein cereblon/Bromodomain-containing protein 4/Cullin-4A (Homo sapiens). Nature of the data set: Induction of cereblon/cullin 4A-mediated BRD4 degradation in human RS4:11 cells at 1 nM after 3 hrs in presence of cereblon inhibitor lenalidomide by Western blot method. It counts as cell-based.
Data set [5] has as its system RS4-11. As to the kind of experiment: Antitumor activity against human RS4:11 cells xenografted in SCID mouse assessed as tumor growth regression at 5 mg/kg, iv […] administered every other day three times per week for 3 weeks relative to control. It counts as functional. In a few lines:
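SCID mice given 5×10⁶ RS4;11 cells in 50% Matrigel subcutaneously on the dorsal side, one tumor per mouse. Randomized at ~100 mm³, then dosed 5 mg/kg iv every other day, three times a week for 3 weeks. Tumors measured by caliper 2–3 times/week, V = LW²/2. Body weight recorded 2–3 times/week and daily toxicity checks made.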

Data set [6] concerns MOLM-13. Nature of the data set: Induction of apoptosis in human MOLM13 cells at 3 to 10 nM after 24 hrs by Annexin-V/propidium iodide staining based flow cytometry. In kind it is functional, cell-based. In a few lines: as §2
A general note: Flow cytometry measures light scatter and fluorescence of single cells or particles in a stream.

Data set [7] relates to Mus musculus. As to the kind of experiment: Toxicity in SCID mouse xenografted with human RS4:11 cells assessed as body weight loss at 5 mg/kg, iv […] administered every other day three times per week for 3 weeks. It counts as organism-based. The note with it: in vivo, 504 h. The gist of the method: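 SCID mice carried subcutaneous dorsal RS4;11 xenografts (5 × 10⁶ cells in 50% Matrigel). Once tumors reached ∼100 mm³, mice were randomized to treatment or vehicle. Dosing was 5 mg/kg iv every other day, three times weekly, for 3 weeks. Animals were checked daily for toxicity and weighed 2–3 times weekly during treatment, then at least weekly afterward.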

Data set [8] has as its system Mus musculus. Nature of the data set: In vivo induction of cereblon/cullin 4A-mediated BRD2 degradation in tumor of SCID mouse xenografted with human RS4:11 cells at 5 mg/kg, iv administered as single dose measured after 24 hrs by Western blot method. It counts as functional, organism-based. The gist of the method: as §1
The test system of data set [9] is RS4-11. Nature of the data set: Induction of apoptosis in human RS4:11 cells at 3 to 10 nM after 24 hrs by Annexin-V/propidium iodide staining based flow cytometry. In kind it is functional, cell-based. The gist of the method: as §2
Data set [10] relates to RS4-11. Nature of the data set: Induction of cell cycle arrest in human RS4:11 cells after 24 hrs by propidium iodide staining based flow cytometry. In kind it is functional. The gist of the method: as §2
Data set [11] concerns the target T2, Protein cereblon/Bromodomain-containing protein 3/Cullin-4A (Homo sapiens) (UniProt Q15059+Q96SW2+Q13619). As to the kind of experiment: Induction of cereblon/cullin 4A-mediated BRD3 degradation in human RS4:11 cells at 1 nM after 3 hrs in presence of NAE inhibitor MLN4924 by Western blot method. In kind it is cell-based.
Data set [12] deals with T2, Protein cereblon/Bromodomain-containing protein 3/Cullin-4A (Homo sapiens). As to the kind of experiment: Induction of cereblon/cullin 4A-mediated BRD3 degradation in human RS4:11 cells at 1 nM after 3 hrs in presence of cereblon inhibitor lenalidomide by Western blot method. In kind it is cell-based.
In data set [13] the target is T1, Protein cereblon/Bromodomain-containing protein 4/Cullin-4A (Homo sapiens). Nature of the data set: Induction of cereblon/cullin 4A-mediated BRD4 degradation in human RS4:11 cells at 1 nM after 3 hrs in presence of proteosome inhibitor MG-132 by Western blot method. It counts as cell-based.
A short description of data set [14]: Drug metabolism in mouse liver microsomes assessed as metabolite m3 formation at 10 uM after 20 to 40 mins in presence of beta-NADPH […]. In kind it is ADME, microsome.
In data set [15] the test system is Mus musculus. Nature of the data set: In vivo induction of cereblon/cullin 4A-mediated BET degradation in tumor of SCID mouse xenografted with human RS4:11 cells assessed as downregulation of c-Myc level at 5 mg/kg, iv administered as single dose measured up to 6 hrs by Western blot method. In kind it is functional, organism-based. In a few lines:
as §1

Data set [16] can be described thus: Drug metabolism in mouse liver microsomes assessed as metabolite m2 formation at 10 uM after 20 to 40 mins in presence of beta-NADPH […]. In kind it is ADME, microsome.
The nature of data set [17]: Drug metabolism in mouse liver microsomes assessed as N-butyl-4-(3-cyclopropyl-1-ethyl-1H-pyrazol-5-ylamino)-7-(3,5-dimethylisoxazol-4-yl)-6-methoxy-9H-pyrimido[4,5-b]indole-2-carboxamide formation at 10 uM after 20 to 40 mins in presence of beta-NADPH […]. It counts as ADME, microsome.
The species named for a further data set is Homo sapiens. As to the kind of experiment: Induction of cereblon/cullin 4A-mediated BET degradation in human RS4:11 cells assessed as downregulation of c-myc protein level at 0.1 nM after 24 hrs by Western blot method. It counts as cell-based. In a few lines: (§3)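 RS4;11 cells (2 × 10⁶/well) treated for 24 h at the indicated concentrations. Lysed in RIPA with protease inhibitors and immunoblotted for BRD2, BRD3, BRD4, c-Myc and PARP, with GAPDH as loading control.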

Data set [18] can be described thus: Drug metabolism in mouse liver microsomes assessed as 4-(3-cyclopropyl-1H-pyrazol-5-ylamino)-7-(3,5-dimethylisoxazol-4-yl)-N-(5-(2-(2,6-dioxopiperidin-3-yl)-1-oxoisoindolin-4-yl)pentyl)-6-methoxy-9H-pyrimido[4,5-b]indole-2-carboxamide formation at 10 uM after 20 to 40 mins in presence of beta-NADPH […]. In kind it is ADME, microsome.
The target in data set [19] is T3, Protein cereblon/Bromodomain-containing protein 2/Cullin-4A (Homo sapiens) (UniProt P25440+Q96SW2+Q13619). Nature of the data set: Induction of cereblon/cullin 4A-mediated BRD2 degradation in human RS4:11 cells at 1 nM after 3 hrs in presence of cereblon inhibitor lenalidomide by Western blot method. In kind it is cell-based.
For data set [20], the target named is T3, Protein cereblon/Bromodomain-containing protein 2/Cullin-4A (Homo sapiens). As to the kind of experiment: Induction of cereblon/cullin 4A-mediated BRD2 degradation in human RS4:11 cells at 1 nM after 3 hrs in presence of proteosome inhibitor MG-132 by Western blot method. In kind it is cell-based.
Data set [21] shares this target. As to the kind of experiment: Induction of cereblon/cullin 4A-mediated BRD2 degradation in human RS4:11 cells at 0.1 nM after 24 hrs by Western blot method. It counts as cell-based. In a few lines: as §3
Data set [22] concerns Mus musculus. Nature of the data set: In vivo induction of cereblon/cullin 4A-mediated BRD3 degradation in tumor of SCID mouse xenografted with human RS4:11 cells at 5 mg/kg, iv administered as single dose measured after 24 hrs by Western blot method. It counts as functional, organism-based. The gist of the method: as §1
The target of data set [23] is T2, Protein cereblon/Bromodomain-containing protein 3/Cullin-4A (Homo sapiens). Nature of the data set: Induction of cereblon/cullin 4A-mediated BRD3 degradation in human RS4:11 cells at 1 nM after 3 hrs in presence of BET inhibitor 4-((3-Cyclopropyl-1-ethyl-1H-pyrazol-5-yl)amino)-7-(3,5-dimethylisoxazol-4-yl)-6-methoxy-N-methyl-9H-pyrimido[4,5-b]-indole-2-carboxamide by Western blot method. It counts as cell-based.

T3 sequence (P25440 whole entry, looked up): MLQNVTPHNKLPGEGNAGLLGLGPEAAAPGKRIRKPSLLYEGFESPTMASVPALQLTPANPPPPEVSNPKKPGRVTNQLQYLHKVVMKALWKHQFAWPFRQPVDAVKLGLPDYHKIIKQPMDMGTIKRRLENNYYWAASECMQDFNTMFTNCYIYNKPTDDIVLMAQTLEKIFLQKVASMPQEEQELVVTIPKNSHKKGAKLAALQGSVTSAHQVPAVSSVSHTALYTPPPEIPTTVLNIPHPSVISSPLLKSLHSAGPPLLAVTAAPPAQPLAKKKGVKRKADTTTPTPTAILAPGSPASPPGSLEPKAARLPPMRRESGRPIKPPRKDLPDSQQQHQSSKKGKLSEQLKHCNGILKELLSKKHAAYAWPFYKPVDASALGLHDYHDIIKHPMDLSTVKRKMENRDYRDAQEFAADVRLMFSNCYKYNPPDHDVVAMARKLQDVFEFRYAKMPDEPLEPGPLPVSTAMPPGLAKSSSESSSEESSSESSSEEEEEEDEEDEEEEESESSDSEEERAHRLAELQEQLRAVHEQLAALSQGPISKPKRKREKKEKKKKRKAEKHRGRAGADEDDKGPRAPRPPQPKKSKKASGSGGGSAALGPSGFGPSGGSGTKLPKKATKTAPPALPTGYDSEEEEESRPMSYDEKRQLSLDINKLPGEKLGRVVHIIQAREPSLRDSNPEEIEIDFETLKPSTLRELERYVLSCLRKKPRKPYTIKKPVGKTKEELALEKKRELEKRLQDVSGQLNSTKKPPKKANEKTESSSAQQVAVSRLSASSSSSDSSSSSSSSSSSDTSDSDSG
T3 sequence (Q13619 whole entry, looked up): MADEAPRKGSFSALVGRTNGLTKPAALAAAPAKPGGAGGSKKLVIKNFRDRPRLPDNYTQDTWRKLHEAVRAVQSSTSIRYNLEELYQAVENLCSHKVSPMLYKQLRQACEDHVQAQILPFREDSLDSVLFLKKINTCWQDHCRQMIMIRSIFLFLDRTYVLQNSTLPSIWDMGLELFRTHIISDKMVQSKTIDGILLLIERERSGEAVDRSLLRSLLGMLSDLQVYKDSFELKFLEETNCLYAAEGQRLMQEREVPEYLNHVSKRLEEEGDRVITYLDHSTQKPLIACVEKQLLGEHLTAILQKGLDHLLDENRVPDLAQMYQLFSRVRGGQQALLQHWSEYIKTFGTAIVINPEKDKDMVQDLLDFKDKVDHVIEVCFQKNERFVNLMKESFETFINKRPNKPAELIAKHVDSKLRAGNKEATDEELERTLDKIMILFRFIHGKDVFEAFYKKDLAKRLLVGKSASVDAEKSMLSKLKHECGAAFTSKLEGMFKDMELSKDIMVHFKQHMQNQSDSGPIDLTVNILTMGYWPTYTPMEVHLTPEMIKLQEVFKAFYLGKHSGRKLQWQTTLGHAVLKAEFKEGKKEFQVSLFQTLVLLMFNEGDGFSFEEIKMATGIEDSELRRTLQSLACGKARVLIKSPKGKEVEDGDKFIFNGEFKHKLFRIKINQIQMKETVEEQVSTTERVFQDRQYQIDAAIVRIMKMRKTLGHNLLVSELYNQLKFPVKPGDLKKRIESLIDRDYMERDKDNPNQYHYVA
T3 sequence (Q96SW2 whole entry, looked up): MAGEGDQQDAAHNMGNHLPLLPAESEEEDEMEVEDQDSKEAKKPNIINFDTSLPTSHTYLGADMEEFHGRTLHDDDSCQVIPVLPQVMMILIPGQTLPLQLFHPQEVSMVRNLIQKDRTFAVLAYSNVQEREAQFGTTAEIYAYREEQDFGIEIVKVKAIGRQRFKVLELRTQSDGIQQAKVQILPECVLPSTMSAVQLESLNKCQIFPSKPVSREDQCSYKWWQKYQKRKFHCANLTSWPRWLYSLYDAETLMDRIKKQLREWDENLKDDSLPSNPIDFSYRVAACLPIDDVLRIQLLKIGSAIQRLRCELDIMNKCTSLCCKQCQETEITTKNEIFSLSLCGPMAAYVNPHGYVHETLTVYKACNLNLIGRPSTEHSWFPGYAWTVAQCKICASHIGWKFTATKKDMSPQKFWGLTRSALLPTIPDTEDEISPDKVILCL
T2 sequence (Q13619 whole entry, looked up): as the sequence (Q13619 whole entry, looked up) above
T2 sequence (Q15059 whole entry, looked up): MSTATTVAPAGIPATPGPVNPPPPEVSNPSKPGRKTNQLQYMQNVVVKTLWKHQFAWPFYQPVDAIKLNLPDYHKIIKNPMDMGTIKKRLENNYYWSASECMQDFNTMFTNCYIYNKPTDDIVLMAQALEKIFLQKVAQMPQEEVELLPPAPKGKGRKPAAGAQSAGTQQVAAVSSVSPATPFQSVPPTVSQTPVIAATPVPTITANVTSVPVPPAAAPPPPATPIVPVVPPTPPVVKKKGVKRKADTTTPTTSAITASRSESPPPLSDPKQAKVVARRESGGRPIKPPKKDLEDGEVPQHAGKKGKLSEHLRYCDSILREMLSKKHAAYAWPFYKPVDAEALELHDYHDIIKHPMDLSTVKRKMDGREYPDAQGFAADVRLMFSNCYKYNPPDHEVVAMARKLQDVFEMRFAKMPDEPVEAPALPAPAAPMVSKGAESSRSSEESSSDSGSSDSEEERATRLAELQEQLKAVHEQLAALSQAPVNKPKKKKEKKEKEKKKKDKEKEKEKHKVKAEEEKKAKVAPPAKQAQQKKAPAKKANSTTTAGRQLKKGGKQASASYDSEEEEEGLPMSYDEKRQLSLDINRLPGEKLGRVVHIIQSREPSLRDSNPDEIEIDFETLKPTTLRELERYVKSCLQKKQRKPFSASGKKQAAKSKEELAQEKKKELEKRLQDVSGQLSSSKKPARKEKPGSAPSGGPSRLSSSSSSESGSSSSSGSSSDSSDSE
T2 sequence (Q96SW2 whole entry, looked up): as the sequence (Q96SW2 whole entry, looked up) above

Regarding `CCn1nc(C2CC2)cc1Nc1nc(C(=O)NCCCCCc2cccc3c2CN(C2CCC(=O)NC2=O)C3=O)nc2[nH]c3cc(-c4c(C)noc4C)c(OC)cc3c12` (centres undefined), the outcome with Mus musculus [1], with MOLM-13 [6], in the data set with Mus musculus [8], in the data set with RS4-11 [9], with Mus musculus [15] and in the data set listed under Homo sapiens was Active. The outcome (in [21]; in the data set on Mus musculus [22]) was Active. The Activity entry with MOLM-13 [2] is “Dose-dependent effect”; in the data set with RS4-11 [5], greater than 90%; in the data set on Mus musculus [7], “Non-Toxic”; with RS4-11 [10], “Dose-dependent effect”. Further, the outcome in data set [3], in [4], in data set [11], in [12], in data set [13] and in [19] was inactive. Also, the outcome in data set [20] and in data set [23] was inactive. For the same compound, the Drug metabolism result in data set [14], in data set [16], in data set [17] and in data set [18] was “Metabolite_Detected” in each case.
